For orientation: Ki means the equilibrium dissociation constant of an inhibitor or competing ligand from its target.

The source of these data is ChEMBL document CHEMBL1926562, “Design, synthesis and biological activity of sphingosine kinase 2 selective inhibitors” (Bioorg Med Chem, 2012).

SMILES strings stand for the structures. Calls of active or inactive are those of the source. The calls are words filed in the database; no cut-off is given here.

Assay [1] concerns the target T1, Sphingosine kinase 1 (Homo sapiens, UniProt Q9NYA1). As to the kind of experiment: Inhibition of human SphK1 expressed in baculovirus infected Sf9 insect cells assessed as remaining activity using sphingosine and [gamma-(32)P]-ATP as substrate at 100 uM by scintillation proximity counting. The essentials:
(§1)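 Enzyme source: supernatant (10,000×g) of homogenized Sf9 cells infected with recombinant virus for 72 h, 2-3 μg protein per reaction. Sphingosine substrate at 10 μM for SphK1 and 5 μM for SphK2. Initial screen used inhibitor at 100 μM, with some compounds at 10 μM. Read-out is percent of remaining kinase activity, averaged over three experiments.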
(In general: In a scintillation proximity assay essentially only radioactivity close to the scintillant gives light.)

Assay [2] concerns the target T2, Sphingosine kinase 2 (Mus musculus) (UniProt Q9JIA7).
T2 sequence (whole entry): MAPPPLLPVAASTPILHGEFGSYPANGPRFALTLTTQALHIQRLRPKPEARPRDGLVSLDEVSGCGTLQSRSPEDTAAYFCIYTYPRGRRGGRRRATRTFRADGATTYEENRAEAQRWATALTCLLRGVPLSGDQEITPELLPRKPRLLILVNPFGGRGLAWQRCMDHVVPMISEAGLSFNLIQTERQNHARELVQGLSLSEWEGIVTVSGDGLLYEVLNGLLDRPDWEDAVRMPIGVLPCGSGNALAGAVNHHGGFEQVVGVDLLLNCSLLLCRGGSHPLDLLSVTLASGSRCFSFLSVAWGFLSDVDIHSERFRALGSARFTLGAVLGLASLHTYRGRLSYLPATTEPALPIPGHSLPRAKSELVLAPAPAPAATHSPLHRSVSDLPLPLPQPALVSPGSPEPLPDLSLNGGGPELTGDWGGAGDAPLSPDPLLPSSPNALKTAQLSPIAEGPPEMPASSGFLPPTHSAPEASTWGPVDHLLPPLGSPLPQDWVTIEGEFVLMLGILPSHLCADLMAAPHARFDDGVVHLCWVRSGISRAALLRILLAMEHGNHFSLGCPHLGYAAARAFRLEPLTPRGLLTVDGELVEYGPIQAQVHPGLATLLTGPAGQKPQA
The assay can be described thus: Inhibition of mouse SphK2 expressed in baculovirus infected Sf9 insect cells assessed as remaining activity using sphingosine and [gamma-(32)P]-ATP at 100 uM by scintillation proximity counting. The essentials: as §1

Assay [3] concerns the target T1, Sphingosine kinase 1. The assay can be described thus: Inhibition of human SphK1 expressed in baculovirus infected Sf9 insect cells using sphingosine and [gamma-(32)P]-ATP by scintillation proximity assay. The essentials:
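Ki calculated as Ki = [I]/(K′m/Km – 1), using a sphingosine Km of 10 μM for SphK1 and 5 μM for SphK2. Enzyme came from infected Sf9 cell extract (10,000×g supernatant, 2-3 μg protein).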

A further assay deals with T3, Sphingosine kinase 2 (Mus musculus, UniProt Q9JIA7).
T3 sequence (Q9JIA7 whole entry): T2 sequence (whole entry)
As to the kind of experiment: Inhibition of mouse SphK2 expressed in baculovirus infected Sf9 insect cells using sphingosine and [gamma-(32)P]-ATP by scintillation proximity assay.

In assay [4] the target is T4, Sphingosine kinase 2 (Homo sapiens) (UniProt Q9NRA0).
T4 sequence (whole entry): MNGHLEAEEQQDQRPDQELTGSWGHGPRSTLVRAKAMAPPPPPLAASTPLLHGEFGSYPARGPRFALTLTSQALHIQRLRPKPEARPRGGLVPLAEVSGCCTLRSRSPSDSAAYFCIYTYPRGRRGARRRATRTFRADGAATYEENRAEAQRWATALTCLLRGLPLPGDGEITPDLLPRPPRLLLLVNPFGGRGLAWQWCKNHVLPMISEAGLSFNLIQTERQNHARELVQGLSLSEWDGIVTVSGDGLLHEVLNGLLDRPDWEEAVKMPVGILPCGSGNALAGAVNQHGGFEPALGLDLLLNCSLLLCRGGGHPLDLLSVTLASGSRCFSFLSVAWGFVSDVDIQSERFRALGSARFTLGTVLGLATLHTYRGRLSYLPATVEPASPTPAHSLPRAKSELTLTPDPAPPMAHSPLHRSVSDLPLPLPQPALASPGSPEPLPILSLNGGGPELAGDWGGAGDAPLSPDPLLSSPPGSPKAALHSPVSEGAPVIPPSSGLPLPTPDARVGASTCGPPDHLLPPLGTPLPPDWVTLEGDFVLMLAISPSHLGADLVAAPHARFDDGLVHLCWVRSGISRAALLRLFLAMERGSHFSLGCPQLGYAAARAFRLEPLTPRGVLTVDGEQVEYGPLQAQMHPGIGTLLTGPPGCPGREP
As to the kind of experiment: Inhibition of SphK2 in human U937 cells assessed as change in S1P level by LC/MS analysis. It counts as cell-based. As to conditions: U-937. In short, it runs like this:
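U937 cells were treated with inhibitor, and S1P levels were measured by LC/MS.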

In assay [5] the target is T4, Sphingosine kinase 2 (Homo sapiens). The assay can be described thus: Inhibition of SphK2 in human U937 cells using FTY720 as substrate assessed as decrease in phosphorylated FTY720 at 10 uM after 2 hrs by LC/MS analysis. It counts as cell-based. Particulars: U-937. In short, it runs like this:
(§2)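 Cultured U937 cells were given FTY720 plus 10 μM inhibitor for 2 h, then pelleted by centrifugation. FTY720 and FTY720-P in the cell pellet were measured by LC/MS (C18 reverse phase, water/methanol/formic acid gradient) and reported as moles per million cells. Values are means ± SD of three independent experiments, with significance by unpaired two-tailed t-test.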

The target is the same in assay [6]. As to the kind of experiment: Inhibition of SphK2 in human U937 cells using FTY720 as substrate assessed as accumulation of FTY720 at 10 uM after 2 hrs by LC/MS analysis. It is filed as cell-based. As to conditions: U-937. In short, it runs like this:
as §2

Assay [7] shares this target. As to the kind of experiment: Inhibition of SphK2 in human U937 cells assessed as decrease in Akt phosphorylation after 16 hrs by Western blot analysis. It counts as cell-based. As to conditions: U-937. In short, it runs like this: (§3)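 U937 cells were incubated with a range of inhibitor concentrations for 16 h, then washed with PBS and Dounce-lysed. Equal protein amounts were run on 10% SDS–PAGE and blotted to nitrocellulose. Blots were blocked in 5% milk/TBS-Tween, probed with antibodies to ERK, p-ERK, Akt, p-Akt and β-actin (1:1000, 1 h), then HRP anti-IgG (1:2000). PD098059 (10 μM) served as ERK-phosphorylation control.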
In general terms: Immunoblotting shows a protein as a band on a membrane.

Assay [8] has the same target. The assay can be described thus: Inhibition of SphK2 in human U937 cells assessed as decrease in ERK phosphorylation after 16 hrs by Western blot analysis. It is filed as cell-based. As to conditions: U-937. In short, it runs like this: as §3
A short description of assay [9]: Selectivity ratio of Ki/Km for human SphK1 to Ki/Km for mouse SphK2. The essentials:
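Selectivity calculated as (Ki/Km)SphK1 divided by (Ki/Km)SphK2, with sphingosine Km taken as 10 μM for SphK1 and 5 μM for SphK2.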

T1 sequence (Q9NYA1 whole entry): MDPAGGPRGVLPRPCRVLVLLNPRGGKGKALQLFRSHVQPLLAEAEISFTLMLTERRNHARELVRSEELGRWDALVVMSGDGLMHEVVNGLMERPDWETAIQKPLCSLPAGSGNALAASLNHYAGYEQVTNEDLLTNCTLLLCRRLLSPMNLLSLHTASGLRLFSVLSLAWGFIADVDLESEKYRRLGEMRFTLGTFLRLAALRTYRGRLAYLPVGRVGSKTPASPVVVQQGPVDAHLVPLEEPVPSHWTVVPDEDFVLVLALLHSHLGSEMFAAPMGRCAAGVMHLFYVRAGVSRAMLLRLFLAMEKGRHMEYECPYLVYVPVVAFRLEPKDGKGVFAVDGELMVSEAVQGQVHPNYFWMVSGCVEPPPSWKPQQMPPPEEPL

`CCCCCCCCc1ccc([C@H]2CC[C@H]([N+](C)(C)CCC)CC2)cc1`: the Activity on Sphingosine kinase 1 [1] worked out at 5.3%; in assay [2], 7.2%. The Ki at Sphingosine kinase 1 [3] came to 47 µM; at Sphingosine kinase 2 it was 8 µM. Also, in assay [4], the inhibition result was “inactive”. In addition, the inhibition result in assay [5] and in [6] was “Active” throughout. Moreover, the inhibition entry in assay [7] and in assay [8] was “Dose-dependent effect” in each case. For the same compound, the Selectivity ratio in assay [9] came to 2.94.
Regarding `CCCCCCCCc1ccc([C@H]2CC[C@H]([N+](C)(C)C)CC2)cc1`, the Activity on Sphingosine kinase 1 [1] came out at 10.2%; in assay [2], 4%. In addition, the Ki at Sphingosine kinase 1 [3] is 60 µM; at Sphingosine kinase 2, 8 µM. In addition, the inhibition entry in [4] is “inactive”. Besides, the inhibition entry in [5] and in assay [6] was “Active” in each case. The inhibition result in [7] and in assay [8] was “Dose-dependent effect” each time. The Selectivity ratio in assay [9] is 3.75.
